Structures can show the parent of a compound that is named as a salt.
Columns and labels:
isolated rat atria [1] = test: Spontaneously beating isolated rat atria, atria contraction force
isolated rat atria [2] = test: Spontaneously beating isolated rat atria, atria contraction rate; settings: for ACR increase, percentage over the base line: compound alone, 100 μM; for isoprenaline-induced ACR in presence of compound: isoprenaline 10^-6 M + compound 10^-4 M
Method in brief: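 Male Wistar rats (250-350 g) given reserpine 5 mg/kg i.p. 24 hr before euthanasia; thiopental 80 mg/kg i.p. anaesthesia. Whole atria hung at ~0.5 g resting tension in Krebs-Henseleit (95% O2/5% CO2, 37 °C, pH 7.4), equilibrated 30 min. Solvent or test compound (10 or 100 μM) added; after 20 min, cumulative isoprenaline. Contractions counted per minute; % increase over baseline; mean ± SEM, 5-6 experiments.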

PDE3A = PDE3A (Homo sapiens, UniProt Q14432); test: PDE assay kit; type: biochemical
Sequence of PDE3A (Q14432 whole entry): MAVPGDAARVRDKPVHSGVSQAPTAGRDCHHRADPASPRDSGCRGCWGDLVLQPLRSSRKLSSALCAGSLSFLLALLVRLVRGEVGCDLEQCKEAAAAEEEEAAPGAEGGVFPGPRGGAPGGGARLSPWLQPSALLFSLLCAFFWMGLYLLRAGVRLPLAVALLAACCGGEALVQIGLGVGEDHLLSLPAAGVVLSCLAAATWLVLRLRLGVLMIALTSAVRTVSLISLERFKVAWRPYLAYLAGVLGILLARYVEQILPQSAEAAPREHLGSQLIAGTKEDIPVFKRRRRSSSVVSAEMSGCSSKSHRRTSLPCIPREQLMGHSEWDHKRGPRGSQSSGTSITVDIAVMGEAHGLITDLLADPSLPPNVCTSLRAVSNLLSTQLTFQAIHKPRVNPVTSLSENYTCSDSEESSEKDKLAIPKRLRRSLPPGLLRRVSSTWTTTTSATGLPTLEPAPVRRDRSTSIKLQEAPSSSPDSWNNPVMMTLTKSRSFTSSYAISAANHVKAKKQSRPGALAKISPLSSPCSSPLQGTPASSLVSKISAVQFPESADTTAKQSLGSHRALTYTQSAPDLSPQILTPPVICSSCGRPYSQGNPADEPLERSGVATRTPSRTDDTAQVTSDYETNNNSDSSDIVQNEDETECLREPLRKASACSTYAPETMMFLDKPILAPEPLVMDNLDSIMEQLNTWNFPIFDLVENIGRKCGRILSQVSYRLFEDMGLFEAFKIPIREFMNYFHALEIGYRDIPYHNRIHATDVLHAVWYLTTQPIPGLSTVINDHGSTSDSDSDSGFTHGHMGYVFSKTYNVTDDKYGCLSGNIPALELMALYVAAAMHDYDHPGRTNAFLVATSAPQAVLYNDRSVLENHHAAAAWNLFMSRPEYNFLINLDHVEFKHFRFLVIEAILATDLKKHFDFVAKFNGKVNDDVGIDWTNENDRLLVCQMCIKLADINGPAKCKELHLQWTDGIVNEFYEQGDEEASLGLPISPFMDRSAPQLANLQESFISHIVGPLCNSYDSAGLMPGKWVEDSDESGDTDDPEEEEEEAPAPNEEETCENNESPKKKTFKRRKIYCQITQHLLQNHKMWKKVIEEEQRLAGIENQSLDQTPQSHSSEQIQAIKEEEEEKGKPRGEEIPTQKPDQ

[3] = Cont: solvent + 1 μM isoprenaline (isoprenaline alone)
[4] = compound 100 μM, cumulative isoprenaline

Structure (SMILES): CN(C(=O)CCCOc1ccc2[nH]c(=O)ccc2c1)C1CCCCC1 [cilostamide, 4-(1,2-dihydro-2-oxoquinolin-6-hydroxy)-N-cyclohexyl-N-methylbutanamide]
- maximum ACFmax in combination with isoprenaline (isolated rat atria [1]; compound + isoprenaline 3×10^-6 M): 25±5 % HSBL
- maximum ACFmin in combination with isoprenaline (isolated rat atria [1]; compound + isoprenaline 10^-6 M): 39 ±7 % HDBL
- potentiation of the effect of isoprenaline on ACF (isolated rat atria [1]; compound added 20 min before isoprenaline): about 2.86 fold
- ACFmax within 20 min (isolated rat atria [1]; compound alone, 100 μM, 20 min): 11±6 % HSBL
- ACFmin within 20 min (isolated rat atria [1]; compound alone, 100 μM, 20 min): 16±6 % HDBL
- ACFmax at the beginning of adding the compound (isolated rat atria [1]; compound alone, 100 μM): 24±9 % HSBL
- ACFmin at the beginning of adding the compound (initial decrease) (isolated rat atria [1]; compound alone, 100 μM): 9±4 % HDBL
- ACR increase, percentage over the base line (isolated rat atria [2]): 42±10%
- isoprenaline-induced ACR in presence of compound (isolated rat atria [2]): 51±11 % HSBL

Structure (SMILES): CC(C)NCC(O)c1ccc(O)c(O)c1 (stereo not shown) [isoprenaline, isoprenaline hydrochloride]
- ACF (% increase baseline) (isolated rat atria [1]; [3]): 14±6 % increase baseline
- threshold concentration of ACFmax curve (isolated rat atria [1]; isoprenaline alone): 10^-10 M
- maximum ACFmax (isolated rat atria [1]; isoprenaline alone, 3×10^-8 M): 21 % HSBL
- ACF maximum, higher than systolic base line (HSBL) (isolated rat atria [1]; isoprenaline alone, 10^-6 M): 14±6 % HSBL
- ACFmin, higher than diastolic base line (HDBL) (isolated rat atria [1]; isoprenaline alone, 10^-6 M): 10.23±5 % HDBL
- threshold concentration for ACF increase (isolated rat atria [1]; isoprenaline alone, cumulative concentrations): 10^-10 M
- ACR (% increase baseline) (isolated rat atria [2]; [3]): 68±12 % increase baseline
- threshold concentration for ACR increase (isolated rat atria [2]; isoprenaline alone): 10^-10 M

Structure (SMILES): Cc1cc(=O)[nH]c2ccc(OCCCC(=O)N3CCC(C)CC3)cc12 [mc2, 6-(4-(4-methylpiperidin-1-yl)-4-oxobutoxy)-4-methylquinolin-2(1H)-one]
- IC50 (PDE3A): 2000 nM
- ACF (% increase baseline) (isolated rat atria [1]; 10 μM mc2 + 1 μM isoprenaline): 3±1 % increase baseline
- ACF (% increase baseline) (isolated rat atria [1]; 100 μM mc2 + 1 μM isoprenaline): 60±5 % increase baseline
- ACF reached in 20 min (isolated rat atria [1]; compound alone, 100 μM, 20 min): 40±7 % HSBL
- ACFmin within 20 min (isolated rat atria [1]; compound alone, 100 μM, 20 min): 36±6 % HDBL
- ACF change when compound was added (initial) (isolated rat atria [1]; compound alone, 100 μM, at addition): -1.76%
- ACFmax at the beginning of adding the compound (isolated rat atria [1]; compound alone, 100 μM): increased continuously from the beginning
- ACFmin at the beginning of adding the compound (initial decrease) (isolated rat atria [1]; compound alone, 100 μM): -6 % HDBL
- isoprenaline-augmented ACF in presence of compound (isolated rat atria [1]; isoprenaline 10^-6 M + compound 10^-5 M): 3±1 % HSBL
- ACR (% increase baseline) (isolated rat atria [2]; 10 μM mc2 + 1 μM isoprenaline): 50±10 % increase baseline
- ACR (% increase baseline) (isolated rat atria [2]; 100 μM mc2 + 1 μM isoprenaline): 6±7 % increase baseline
- ACR increase, percentage over the base line (isolated rat atria [2]): did not change

Structure (SMILES): Cc1cc(=O)[nH]c2ccc(OCCCC(=O)N3CCC(O)CC3)cc12 [mc3, 6-(4-(4-hydroxypiperidin-1-yl)-4-oxobutoxy)4-methylquinolin-2(1H)-one]
- IC50 (PDE3A): 1000 nM
- effect on isoprenaline concentration-response curve (ACF) (isolated rat atria [1]; [4]): did not change
- ACF increase, percentage over the base line (isolated rat atria [1]; compound alone, 100 μM): did not change
- effect on isoprenaline concentration-response curve (ACR) (isolated rat atria [2]; [4]): did not make any significant changes
- ACR increase, percentage over the base line (isolated rat atria [2]): did not change

Structure (SMILES): Cc1cc(=O)[nH]c2ccc(OCCCC(=O)N3CCCC3)cc12 [mc6, 6-(4-oxo-4-(pyrrolidin-1-yl)butoxy)-4-methylquinolin-2(1H)-one]
- ACF increase, percentage over the base line (isolated rat atria [1]; compound alone, 100 μM): 11±4%
- ACR increase, percentage over the base line (isolated rat atria [2]): 65±6%
- isoprenaline-induced ACR in presence of compound (isolated rat atria [2]): 91±6 % HSBL

Reference: article PMC5569452 (Iranian Journal of Basic Medical Sciences, 2017)
